We go through 1 compound from ChEMBL document CHEMBL3853342, “Design, synthesis and biological evaluation of novel benzo-α-pyrone containing piperazine derivatives as potential BRAFV600E inhibitors” (Bioorg Med Chem Lett, 2016).

Assay [1] is described as follows: Induction of apoptosis in human WM1361 cells assessed as late apoptotic cells at 20 uM after 24 hrs by Annexin V-FITC/propidium iodide based flow cytometric analysis (reference value: 2.96 %). The format is functional. (Flow cytometry measures light scatter and fluorescence of single cells or particles in a stream.)
Assay [2] in a line: Cell cycle arrest in human WM266.4 cells assessed as accumulation at S phase at 4 uM after 24 hrs by propidium iodide staining based FACS analysis (reference value: 29.03 to 29.51%). It counts as functional. To be noted: WM 266-4. The gist of the method:
(§1)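 WM266-4 (BRAF V600E melanoma) cells exposed to 0, 2, 4 or 8 µM for 24 h. Cell-cycle distribution by flow cytometry, with G1, S and G2/M fractions gated. Three independent experiments.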

Assay [3] deals with WM 266-4. As to the kind of experiment: Induction of apoptosis in human WM266.4 cells assessed as early apoptotic cells at 2 uM after 24 hrs by Annexin V-FITC/propidium iodide based flow cytometric analysis (reference value: 1.60 %). The format is functional. The gist of the method: (§2)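 Apoptosis in WM266-4 (BRAF V600E) cells after 24 h at 0, 2, 4 or 8 µM, by Annexin V-FITC/PI dual staining and flow cytometry. Percentages of apoptotic cells were calculated. Three independent experiments.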

The nature of assay [4]: Antiproliferative activity against human WM266.4 cells harboring BRAF V600E mutant assessed as cell growth inhibition after 24 hrs by MTT assay. The format is functional, cell-based. The following applies: WM 266-4, 24 h. For orientation: Formazan colour is commonly taken as a measure of viable cells.
Assay [5] is described as follows: Cell cycle arrest in human WM266.4 cells assessed as accumulation at G0/G1 phase at 4 uM after 24 hrs by propidium iodide staining based FACS analysis (reference value: 56.58 to 64.70%). The format is functional. The following applies: WM 266-4. The method in brief: as §1
Assay [6] in a line: Antiproliferative activity against human A375 cells assessed as cell growth inhibition after 24 hrs by MTT assay. The format is functional, cell-based. To be noted: A-375, 24 h.
A short description of assay [7]: Cell cycle arrest in human WM266.4 cells assessed as accumulation at G0/G1 phase at 2 uM after 24 hrs by propidium iodide staining based FACS analysis (reference value: 56.58 %). The format is functional. The following applies: WM 266-4. The gist of the method: as §1
In assay [8] the test system is WM 266-4. As to the kind of experiment: Induction of apoptosis in human WM266.4 cells assessed as necrotic cells at 4 uM after 24 hrs by Annexin V-FITC/propidium iodide based flow cytometric analysis (reference value: 0.435 %). It counts as functional. The gist of the method: as §2
Assay [9] concerns WM 266-4. As to the kind of experiment: Induction of apoptosis in human WM266.4 cells assessed as late apoptotic cells at 4 uM after 24 hrs by Annexin V-FITC/propidium iodide based flow cytometric analysis (reference value: 5.04 %). It counts as functional. The method in brief:
as §2

For assay [10], the system named is WM 266-4. Put plainly: Induction of apoptosis in human WM266.4 cells assessed as late apoptotic cells at 8 uM after 24 hrs by Annexin V-FITC/propidium iodide based flow cytometric analysis (reference value: 5.04 %). It counts as functional. The gist of the method: as §2
The nature of assay [11]: Induction of apoptosis in human WM1361 cells assessed as early apoptotic cells at 20 uM after 24 hrs by Annexin V-FITC/propidium iodide based flow cytometric analysis (reference value: 1.02 %). The format is functional.
The test system of assay [12] is WM 266-4. As to the kind of experiment: Induction of apoptosis in human WM266.4 cells assessed as necrotic cells at 2 uM after 24 hrs by Annexin V-FITC/propidium iodide based flow cytometric analysis (reference value: 0.435 %). It counts as functional. The method in brief:
as §2

The nature of assay [13]: Induction of apoptosis in human WM1361 cells assessed as viable cells at 60 uM after 24 hrs by Annexin V-FITC/propidium iodide based flow cytometric analysis (reference value: 95.2 %). The format is functional. The following applies: WM1361, 24 h, read-out: Activity.
The nature of assay [14]: Induction of apoptosis in human WM1361 cells assessed as necrotic cells at 20 uM after 24 hrs by Annexin V-FITC/propidium iodide based flow cytometric analysis (reference value: 0.860 %). It counts as functional.
The nature of assay [15]: Induction of apoptosis in human WM1361 cells assessed as necrotic cells at 40 uM after 24 hrs by Annexin V-FITC/propidium iodide based flow cytometric analysis (reference value: 0.860 %). The format is functional.
Assay [16] can be described thus: Antiproliferative activity against human WM1361 cells assessed as cell growth inhibition after 24 hrs by MTT assay. The following applies: WM1361, 24 h. It counts as functional, cell-based.
The nature of assay [17]: Cell cycle arrest in human WM266.4 cells assessed as accumulation at G2/M phase at 8 uM after 24 hrs by propidium iodide staining based FACS analysis (reference value: 14.39 %). It counts as functional. To be noted: WM 266-4. The gist of the method:
as §1

By IC50 is commonly meant the concentration that inhibits the measured activity by half. `O=c1oc2ccccc2c(N2CCN(C(c3ccccc3)c3ccccc3)CC2)c1CO`: the Activity was found to be 3.36% in assay [1]; 5.88% in assay [2]; 13.4% with WM 266-4 [3]; 76.4% in assay [5]; 65.8% in [7]; 1.88% with WM 266-4 [8]. Also, the Activity was 21.2% in the assay with WM 266-4 [9]; 32.7% in the assay with WM 266-4 [10]; 1.16% in [11]; 5.06% with WM 266-4 [12]; 1.36% in assay [14]; 1.15% in assay [15]. Further, the Activity in [17] amounted to 11.1%. Also, the IC50 in [4] was 1350 nM; in assay [6], 2240 nM; in assay [16], 21100 nM. Also, the viability at 60 µM in assay [13] worked out at 91.8%.
